An excerpt weighted towards active compounds, which were near 2.7% of everything screened.
OXTR agonist: human OXTR agonism | P30559 | AID 2435 | actives 0.32% (n = 320,000) | activation, % at 3 µM | CHO-OTR cells, Fluo-8 calcium fluorescence; normalized: DMSO 0%, oxytocin 100%;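 active = activation above the mean of all tested compounds plus 3 SD, cutoff set per screening run, cut at about 20% in these data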;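 also: peak over basal fluorescence ratio from a 100 s FLIPR kinetic read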
OX1R antag-1: blocks the human orexin 1 receptor; O43613; OX1R-expressing cells, FRET antagonist read-out; inhibition, % at 6.6 µM; actives 1.8% (n = 330,000); AID 485270; in the data active = inhibition mostly above about 38%, no sharp cut-off; inactive = mostly below about 40%
OX1R antag-2: antagonists of human orexin 1 receptor; O43613; CHO/OX1R cells, Fluo-8 calcium fluorescence, orexin A; inhibition, % at 5 µM; actives 0.43% (n = 330,000);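 active = inhibition above its plate's threshold, mean inhibition of all tested compounds on the plate plus 3 SD, cut at about 37% in these data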
V1aR counter: counter-screen for oxytocin receptor agonists: human V1a receptor agonists. activation, % at 3 µM. actives 0.25% (n = 320,000). CHO-V1R cells, Fluo-8 calcium fluorescence, agonist mode; 0% DMSO, 100% 3 nM vasopressin;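 active = activation above the mean activation of all tested compounds plus 3 SD, per screening run, cut at about 20% in these data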;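 also: signal is peak over basal fluorescence ratio across a 100 second FLIPR read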
Target sequence (P37288 whole entry, looked up): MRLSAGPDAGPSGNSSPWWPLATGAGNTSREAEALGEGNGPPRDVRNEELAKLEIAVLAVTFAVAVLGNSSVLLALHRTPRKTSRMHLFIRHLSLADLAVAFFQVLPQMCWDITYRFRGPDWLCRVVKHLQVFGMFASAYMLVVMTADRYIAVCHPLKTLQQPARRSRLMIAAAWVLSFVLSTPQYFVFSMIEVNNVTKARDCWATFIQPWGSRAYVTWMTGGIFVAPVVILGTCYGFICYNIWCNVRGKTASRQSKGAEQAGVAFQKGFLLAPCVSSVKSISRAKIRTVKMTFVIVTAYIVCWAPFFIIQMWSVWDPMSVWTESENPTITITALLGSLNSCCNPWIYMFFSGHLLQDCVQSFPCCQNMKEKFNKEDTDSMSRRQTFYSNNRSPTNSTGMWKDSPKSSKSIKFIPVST
OXTR potentiator: human OXTR potentiation. actives 0.061% (n = 320,000). CHO-OTR cells, Fluo-8 calcium fluorescence, potentiator mode; 0% = oxytocin EC15, 100% = EC100. P30559. activation, % at 3 µM;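 active = activation above that plate's cutoff, the mean activation of tested compounds plus 3 SD, cut at about 6.6% in these data, passing the limit was not always enough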
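Material: CHO-OTR cells, human receptor; compound dosing: single dose, 3.0 µM nominal final compound concentration; schedule: 6 min compound pre-incubation at room temperature, 100 s kinetic read; measured by: kinetic Fluo-8 calcium fluorescence; read-out basis: % activation vs EC15 and EC100 oxytocin; controls: EC15 oxytocin alone as 0%, 75 nM oxytocin as 100%; replicates: singlicate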
CHO parental Ca: counter-screen: ATP calcium response change in parental CHO cells. actives 0.63% (n = 330,000). parental CHO-K1, ATP-induced calcium, Fluo-8 fluorescence. AID 463079. inhibition, % at 5.6 µM;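 active = inhibition above that plate's mean sample inhibition plus 3 SD, cut at about 26% in these data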
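test system = CHO parental line | reagent = ATP stimulus | measured by = intracellular calcium via Fluo-8 no-wash fluorescent dye | control set = ATP and no-ATP DMSO wells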
Large screens that a line does not name were inactive.

O=C(Cn1cnc2cc([N+](=O)[O-])ccc2c1=O)NCCc1ccc(F)cc1	none
O=C(Nc1nccs1)c1ccc2ccccc2c1	none
O=C(NCCN1CCN(c2ccc([N+](=O)[O-])cc2)CC1)NCc1ccccc1	OX1R antag-1 33.6
Cc1ccc(C(=O)Nc2ccc3ccccc3n2)cc1	none
CCC(C)(C)NS(=O)(=O)c1cc(CN2C(=O)c3cccnc3C2=O)ccc1OC	none
CCOC(=O)Cn1c(S(=O)(=O)Cc2ccc(Cl)cc2)nc(-c2ccccc2)c1-c1ccccc1	none
Cc1ccc(C)c(OCC(=O)Nc2ccc3c(c2)OCO3)c1	none
Cc1ccc2c(CN3CCN(S(=O)(=O)c4ccccc4C(F)(F)F)CC3)cc(=O)oc2c1C	none
CN(Cc1cccs1)C(=O)Cn1cnc2cc([N+](=O)[O-])ccc2c1=O	OX1R antag-1 40
c1ccc(COc2cncc(-c3cccnc3)c2)cc1	none
COc1ccc(C2=C(N)c3ccccc3C2=O)cc1	OX1R antag-1 45
CC(C)CC1NC(=O)c2ccc(Cl)cc2-n2c1nc1cc(F)ccc1c2=O (centres undefined)	none
CCN(Cc1ccccc1)C(=O)c1ccc2c(=O)n3c(nc2c1)CCC3	none
COc1ccccc1C(=O)NCCC(=O)NCC(c1ccco1)N1CCCC1 (centres undefined)	none
Cc1ccc2[nH]cc(CCNC(=O)C3CCCO3)c2c1 (centres undefined)	none
CCCn1c(SC(C)C(=O)NC2CC2)nnc1-c1ccncc1 (centres undefined)	none
O=C(CSc1nnc(Cc2ccccc2)n1-c1ccccc1)NNC(=O)Cc1ccccc1	OX1R antag-1 57.3
COc1cc(CN2CCC(Oc3cc(C(=O)NC4CC4)ccc3OC)CC2)cc(OC)c1	none
c1ccc(-c2nc(NCc3cccnc3)c3oc4ccccc4c3n2)cc1	OX1R antag-1 68
O=C(COC(=O)CSc1ccc(F)cc1)NNC(=O)c1ccc([N+](=O)[O-])cc1	OX1R antag-1 59.5
O=C(O)c1cnc(-c2ccccc2)nc1Sc1ccccc1Cl	OX1R antag-1 56
O=C(CSc1cccc[n+]1[O-])Nc1cc(Cl)ccc1[N+](=O)[O-]	OX1R antag-1 38.3
C/C(=N\O)C1CCCCC1	none
O=C(CSc1ccc(-c2cccc([N+](=O)[O-])c2)nn1)N1CCCC1	OX1R antag-1 71.8
CCC(C)NC(C(=O)Nc1ccc(Cl)c([N+](=O)[O-])c1)c1ccccc1 (centres undefined)	none
O=C(O)C1CCCC[C@H]1C(=O)Nc1ncc([N+](=O)[O-])s1 (some centres undefined)	OX1R antag-1 66
COc1cc(/C=C/C(=O)OCC(=O)c2ccc(OC(F)F)cc2)ccc1O	OXTR agonist 34, V1aR counter 21
C=CCn1c(SC)nnc1-c1cccc([N+](=O)[O-])c1	OX1R antag-1 52.8
C/C(N)=C(/C#N)C(=O)CSc1nc2cc(Cl)ccc2s1	OX1R antag-1 56
COc1ccc(NC(=O)COc2ccc(N(C)S(=O)(=O)c3ccc(Cl)cc3)cc2)cc1OC	OX1R antag-1 45, OX1R antag-2 51, CHO parental Ca 90
CN(C)c1ccc(N=Nc2ccccc2C(=O)OCC(=O)N(C)C2CCCCC2)cc1	CHO parental Ca 55
Nc1nc(SCCO)[nH]c(=O)c1NC(=O)c1ccc(Br)o1	none
c1ccc(Nc2nc3ccccc3n3cnnc23)cc1	OX1R antag-1 59
CCOc1ccc(N)c(SSc2cc(OCC)ccc2N)c1	CHO parental Ca 46.6
COc1cc(NC(=O)c2cc3c(C)nc4ccccc4c3o2)cc(OC)c1OC	none
CCN(CC)S(=O)(=O)c1ccc2oc(SCc3ccc(F)cc3)nc2c1	CHO parental Ca 40
O=c1cc(-c2ccc(O)cc2)oc2c1ccc1ccccc12	OX1R antag-1 44
COc1ccc(CN(C(=O)CSc2nnc(-c3ccccc3C)o2)c2ccc(F)cc2)cc1	none
Cc1nnc(N/N=C/c2ccc(-c3ccc(Br)cc3)o2)n1N	OX1R antag-1 40
CN(C)S(=O)(=O)c1cccc(N=C2NN=C(c3ccccc3)CS2)c1	none
CC(C)C(OC(=O)c1nsc(Cl)c1Cl)C(=O)NC1CCCCC1 (centres undefined)	none
O/N=C(\c1ccc(Cl)cc1)c1cc2ccccc2o1	CHO parental Ca 33
N#CCC(=O)Nn1c(=S)[nH]c2ccccc2c1=O	none
CCn1c(=O)c(CCC(=O)NCC2CCCO2)c(C)c2c(C)nn(-c3ccc(C)cc3)c21 (centres undefined)	none
COc1ccc2ccccc2c1/C=N/NC(=O)c1nnn(-c2nonc2N)c1C(C)C	OX1R antag-1 60.4
CC(C)Oc1ccc(/C(O)=C2/C(=O)C(=O)N(CCN3CCNCC3)C2c2ccc(C(C)C)cc2)cc1 (centres undefined)	none
CC(C)N1C(=O)S/C(=C/c2ccc(Sc3nc4ccccc4[nH]3)o2)C1=O	OX1R antag-2 56, CHO parental Ca 71
CCCCCCCC/C=C\CCCCCCCC(=O)NCCc1ccc(O)c(O)c1	CHO parental Ca 36
CCOCC(=O)N1CCN(c2ccc(F)cc2)CC1	none
COc1ccc([N+](=O)[O-])cc1NC(=S)NC(C)=O	none
O=C1c2cccc3c([N+](=O)[O-])ccc(c23)C(=O)N1c1ccc(Cl)cn1	OX1R antag-1 51.5, CHO parental Ca 35.4
COc1ccccc1-c1c(C(F)(F)F)oc2cc(OC(=O)c3ccc([N+](=O)[O-])cc3)ccc2c1=O	OX1R antag-1 73
N#CCc1ccccc1C(=O)OCC(=O)N(Cc1ccccc1)Cc1ccccc1	none
CCc1cc2c(N3CCN(c4ccccc4)CC3)ncnc2s1	OX1R antag-2 58.4, CHO parental Ca 60.4
COc1cccc2nc3cc(C)c(C)cc3nc12	OX1R antag-1 68
COc1ccc(CN(C)S(=O)(=O)c2nnc(NC(=O)c3cccc(F)c3)s2)cc1OC	OX1R antag-1 43.3
COC(=O)c1c(C)oc2ccc(NS(=O)(=O)c3cccs3)cc12	OX1R antag-1 40.5
COc1ccc(Cl)cc1C(=O)N(Cc1nc(-c2cccc(C)c2)no1)C(C)C	CHO parental Ca 47
CC1=NN(C(N)=S)C(=O)C1N=Nc1ccc([N+](=O)[O-])cc1 (centres undefined)	none
COc1cc(C(C2=C(O)CC(C)(C)CC2=O)C2C(=O)CC(C)(C)CC2=O)cc(OC)c1OC (centres undefined)	none
